Calls of active or inactive are those of the source. No cut-off for these calls is given here.
Legend:
Peritoneal macrophage [1] = assay: Antiinflammatory activity in C57BL/6 mouse peritoneal macrophages assessed as inhibition of LPS-induced PGE2 production at 60 uM preincubated for 1 hr followed by LPS challenge for 48 hrs by ELISA method; assay type: functional; conditions: C57BL/6, Peritoneal macrophage
RAW264.7 [2] = assay: Cytotoxicity against mouse RAW264.7 cells assessed as decrease in cell viability after 24 hrs by MTT assay; assay type: cell-based; conditions: RAW264.7, 24 h
In short: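 RAW 264.7 cells seeded at 1 × 10^5 cells/mL in DMEM with 10% FBS and incubated overnight. Exposed to compound (0−400 μM) for 24 h, with or without LPS. MTT added for 4 h at 37 °C, formazan dissolved in DMSO, absorbance read at 540 nm; IC50 derived.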

Rattus norvegicus [3] = assay: Antiinflammatory activity in Sprague-Dawley rat assessed as inhibition of croton oil-induced inflammatory cell infiltration at 10 mg/kg, ip administered 1 hr before croton oil challenge measured after 3 hrs by hematoxylin and eosin staining based assay; assay type: functional, organism-based
In short: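 SD male rats dosed i.p. (10 mg/kg) 1 h before topical croton oil (5% in acetone) on inner right ear; left ear got acetone only. At 3 h rats sacrificed, 6 mm ear punches taken, fixed in 4% paraformaldehyde overnight, paraffin-embedded, H&E-stained for edema and inflammatory cell infiltrate; seven animals per group.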

Peritoneal macrophage [4] = assay: Antiinflammatory activity in C57BL/6 mouse peritoneal macrophages assessed as inhibition of LPS-induced IL-6 production at 60 uM preincubated for 1 hr followed by LPS challenge for 48 hrs by ELISA method; assay type: functional; conditions: C57BL/6, Peritoneal macrophage
[5] = target: MAP kinase p38 (Mus musculus) (UniProt P47811+O08911+Q9WUI1+Q9Z1B7); assay: Inhibition of LPS-induced p38 MAPK phosphorylation in mouse RAW264.7 cells preincubated for 1 hr followed by LPS challenge for 30 mins by Western blot analysis; assay type: cell-based
In short: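 RAW 264.7 pretreated 1 h at 15, 30 or 60 μM, then LPS 10 ng/mL for 30 min. Lysates Western-blotted for p-p38, p38, p-JNK, JNK, p-ERK, ERK with β-actin control; ECL, densitometry. Three independent experiments.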

Rattus norvegicus [6] = assay: Antiinflammatory activity in Sprague-Dawley rat assessed as inhibition of croton oil-induced ear edema at 15 mg/kg, ip administered 1 hr before croton oil challenge measured after 3 hrs post challenge relative to control; assay type: functional
In short: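 Male SD rats given compound i.p. (5, 10 or 15 mg/kg) 1 h before topical croton oil (5% in 100 μL acetone) on the inner right ear; the left ear received acetone alone. After 3 h, rats were killed and 6 mm ear punches were taken and measured for thickness. Inhibition calculated relative to the croton-oil-only group; seven rats per group.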

RAW264.7 [7] = assay: Antiinflammatory activity in mouse RAW264.7 cells assessed as inhibition of LPS-induced TNF-alpha mRNA expression at 60 uM after 2 to 12 hrs by qRT-PCR method; assay type: functional, cell-based
In short: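 RAW 264.7 stimulated with LPS 10 ng/mL with or without 60 μM for 2, 4, 6 and 12 h. Total RNA (1 μg) reverse-transcribed with MuLV RT and random primer; SYBR green real-time qPCR with gene-specific primers, triplicate Ct normalized to β-actin. Mean ± SD, three independent experiments.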

[8] = target: Signal transducer and activator of transcription 3 (Mus musculus) (UniProt P42227); assay: Inhibition of LPS-induced STAT3 phosphorylation at Y705 in C57BL/6 mouse peritoneal macrophages at 15 to 60 uM preincubated for 1 hr followed by LPS challenge for 60 mins by Western blot analysis
In short: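 Thioglycolate-elicited C57BL/6 peritoneal macrophages pretreated 1 h at 15, 30 or 60 μM, then LPS 10 μg/mL: 120 min for p-STAT1 Y701, 30 min for p-STAT1 S727, 60 min for p-STAT3 Y705. Western blot with phospho-specific and total STAT antibodies, β-actin control; three independent experiments.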

Signal transducer and activator of transcription 3 (Mus musculus), sequence (P42227 whole entry): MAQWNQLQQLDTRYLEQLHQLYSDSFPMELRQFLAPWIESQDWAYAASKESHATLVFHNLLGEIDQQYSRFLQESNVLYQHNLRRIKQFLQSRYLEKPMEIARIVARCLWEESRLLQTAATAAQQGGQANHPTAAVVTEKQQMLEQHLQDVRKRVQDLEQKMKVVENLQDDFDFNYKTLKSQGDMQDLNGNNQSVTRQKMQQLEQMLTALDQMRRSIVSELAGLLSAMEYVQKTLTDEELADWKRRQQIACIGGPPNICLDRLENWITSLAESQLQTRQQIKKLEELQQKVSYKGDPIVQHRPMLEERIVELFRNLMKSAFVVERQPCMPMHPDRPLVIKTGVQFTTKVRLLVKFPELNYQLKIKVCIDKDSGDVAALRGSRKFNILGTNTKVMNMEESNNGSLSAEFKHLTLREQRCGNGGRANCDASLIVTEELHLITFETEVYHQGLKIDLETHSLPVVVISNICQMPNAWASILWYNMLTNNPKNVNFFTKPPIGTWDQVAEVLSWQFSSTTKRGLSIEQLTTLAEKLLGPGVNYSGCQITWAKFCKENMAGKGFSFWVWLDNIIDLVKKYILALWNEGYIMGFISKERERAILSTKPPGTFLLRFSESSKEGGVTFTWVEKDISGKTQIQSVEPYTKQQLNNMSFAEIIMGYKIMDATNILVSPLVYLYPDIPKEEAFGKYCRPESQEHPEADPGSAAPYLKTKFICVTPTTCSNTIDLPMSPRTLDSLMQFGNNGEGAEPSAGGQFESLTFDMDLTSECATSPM

With `Cc1cc(=O)c2c(O)c([C@@H]3O[C@H](CO)[C@@H](O)[C@H](O)[C@H]3O)c(O)cc2o1` [BIFLORIN] the inhibition at 60 µM (Peritoneal macrophage [1]) was 42.2%, the IC50 (RAW264.7 [2]) was 140 µM and the inhibition (Rattus norvegicus [3]) was “Active”. The inhibition at 60 µM (Peritoneal macrophage [4]) was 61.1%, the inhibition [5] was “Dose-dependent effect” and the inhibition in vivo at 15 mg/kg (Rattus norvegicus [6]) was 74.7%. The inhibition (RAW264.7 [7]) was “Active” and the inhibition [8] was “Active”.

— ChEMBL document CHEMBL4477178, “Biflorin, Isolated from the Flower Buds of Syzygium aromaticum L., Suppresses LPS-Induced Inflammatory Mediators via STAT1 Inactivation in Macrophages and Protects Mice from Endotoxin Shock” (J Nat Prod, 2016)
